Screening results from PubChem.
TRPC6 activator – mouse TRPC6 channel activators, primary screen, cell-based, HEK293, membrane potential dye; Short transient receptor potential channel 6 (Mus musculus), Q61143; HEK293-TRPC6 membrane potential dye fluorescence; hits give high values; B-score at 10 µM; actives 0.13% (n = 310,000); AID 2550, 2010;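 active = B-score of the integrated fluorescence ratio above library mean plus 3 SD, and starting fluorescence ratio within library mean plus 5 SD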;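 also: higher score means more depolarization so channel activation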
TRPC4 agonist – activators of mouse TRPC4 channel, primary screen, Fluo4 calcium, HEK293 TRPC4beta/mu-opioid cells | Fluo4 calcium fluorescence; hits give high values | B-score at 10 µM | actives 0.49% (n = 310,000) | AID 2237, 2010;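 active = B-score above 5 SD of library B-scores, and initial fluorescence ratio not above library mean plus 5 SD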;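 also: positive B-score marks a calcium rise read as TRPC4 activation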
Target sequence (Q9QUQ5 whole entry, looked up): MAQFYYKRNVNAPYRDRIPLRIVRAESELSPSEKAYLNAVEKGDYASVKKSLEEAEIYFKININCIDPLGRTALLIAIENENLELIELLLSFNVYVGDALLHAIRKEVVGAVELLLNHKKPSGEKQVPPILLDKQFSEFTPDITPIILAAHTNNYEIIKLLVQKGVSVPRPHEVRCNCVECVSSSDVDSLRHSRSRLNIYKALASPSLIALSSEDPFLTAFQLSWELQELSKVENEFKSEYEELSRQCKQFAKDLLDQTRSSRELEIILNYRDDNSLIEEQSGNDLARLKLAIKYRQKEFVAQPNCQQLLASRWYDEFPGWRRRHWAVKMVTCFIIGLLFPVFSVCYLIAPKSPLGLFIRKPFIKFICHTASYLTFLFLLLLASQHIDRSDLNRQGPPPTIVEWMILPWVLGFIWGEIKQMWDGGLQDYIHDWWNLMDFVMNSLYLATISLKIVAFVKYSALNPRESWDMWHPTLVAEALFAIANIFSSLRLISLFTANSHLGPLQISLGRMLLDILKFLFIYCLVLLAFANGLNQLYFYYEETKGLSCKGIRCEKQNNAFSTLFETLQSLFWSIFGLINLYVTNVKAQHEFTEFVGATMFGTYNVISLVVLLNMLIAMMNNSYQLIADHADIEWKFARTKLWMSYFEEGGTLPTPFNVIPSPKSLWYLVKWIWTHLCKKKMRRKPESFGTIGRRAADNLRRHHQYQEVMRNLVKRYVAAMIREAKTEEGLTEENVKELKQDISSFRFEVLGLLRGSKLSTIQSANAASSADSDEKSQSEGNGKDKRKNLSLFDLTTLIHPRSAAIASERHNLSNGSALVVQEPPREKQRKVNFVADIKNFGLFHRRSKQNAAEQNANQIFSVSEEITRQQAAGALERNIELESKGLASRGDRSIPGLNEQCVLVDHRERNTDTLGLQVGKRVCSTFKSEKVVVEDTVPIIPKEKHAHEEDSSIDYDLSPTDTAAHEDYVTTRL
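Assay system: HEK293 cells stably co-expressing mouse TRPC4beta and mu-opioid receptor / Timing: Fluo4 dye loading 45 min at room temperature, 110 s recording / Signal: Fluo4 calcium-sensitive dye fluorescence, kinetic, 1 Hz baseline / Read-out: integrated baseline-normalised fluorescence ratio, converted to per-well B score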
TRPC6 inh – mouse TRPC6 channel inhibitors, primary screen, cell-based, HEK293, membrane potential dye; Short transient receptor potential channel 6 (Mus musculus), Q61143; ACh-evoked depolarization; hits give low values; B-score at 10 µM; actives 1.1% (n = 310,000);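 active = B-score under library mean minus 3 SD, initial fluorescence not abnormally high, positive integrated signal ratio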;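 also: B-score derived from integrated fluorescence ratio over the kinetic read; more negative B-score means stronger inhibition of depolarization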
TRPC4 inh – inhibitors of mouse TRPC4 channel, primary screen, Fluo4 calcium, HEK293 TRPC4beta/mu-opioid cells | Short transient receptor potential channel 4 (Mus musculus), Q9QUQ5 | DAMGO-evoked Fluo4 calcium flux; hits give low values | B-score at 10 µM | actives 0.39% (n = 300,000);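 active = B-score over 3 SD under the library average, no early fluorescence shift, positive overall ratio signal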
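Assay system: Stable TRPC4beta/mu-opioid receptor HEK293 cells | Reagent: DAMGO in two steps, submaximal then maximal | Compound dosing: Single concentration per test compound | Signal: Fluo4 Ca2+ flux fluorescence | Evaluation: Per-well B score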
TRPC4 PAM – positive allosteric modulators of TRPC4, primary screen, cell-based, mouse TRPC4beta, HEK293 mu-opioid, Fluo-4 calcium; Short transient receptor potential channel 4 (Mus musculus), Q9QUQ5; DAMGO EC20, Fluo-4 Ca2+ flux; hits give high values; B-score at 10 µM; actives 0.42% (n = 310,000); AID 2227, 2009;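 active = B-score of calcium response area above 5 SD of library B-scores, with initial fluorescence ratio within 5 SD of library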;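 also: B-score of integrated fluorescence ratio over time as area under calcium response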
Starred values were filed as active, the others as inactive; i = inactive; . = no result given. Rows were chosen to be rich in hits. Some 2.3% of all compounds tested hit in one or more screens of this group.

SMILES	TRPC6 activator	TRPC4 agonist	TRPC6 inh	TRPC4 inh	TRPC4 PAM
Oc1cccc(/C=N/NC(=S)Nc2cccnc2)c1O	i	50*	i	i	i
Nc1ccc(Sc2ccc([N+](=O)[O-])cc2)cc1	i	i	i	-6*	i
O=C(CCN1CCN(Cc2ccccc2)CC1)Nc1cccc(Br)c1	i	i	i	i	20*
O=S1(=O)CC(O)C(NCCO)C1 (stereo not given)	i	i	i	i	i
CN1CCN(C2=Nc3c(Cl)cc(Cl)c4cccc2c34)CC1	i	i	i	i	i
N#Cc1c(-c2cccs2)nc(SCc2ccc(Cl)cc2)[nH]c1=O	i	i	i	-7*	15*
Cn1nnc(NC(=O)c2cccc([N+](=O)[O-])c2)n1	i	i	i	i	i
COC(=O)[C@H](CCSC)NC(=O)Nc1cc(OC)cc(OC)c1	i	i	i	i	i
COc1ccc(S(=O)(=O)N/N=C(/C)c2ccncc2)cc1	i	i	i	i	i
Cc1cc(OC(=O)c2cccc(F)c2)c([N+](=O)[O-])c(=O)[nH]1	i	i	i	i	i
CCn1c2ccccc2c2cnc(N=CN(C)C)c(C#N)c21	i	i	i	i	i
CCN(CC)CCNC(=O)Cn1nc(Cc2ccccc2)c2ccccc2c1=O	i	i	i	i	i
CCOc1ccc(OCc2ccc(C(=O)NCc3ccncc3)o2)cc1	i	i	i	i	i
COc1ccccc1N1CCN(C(=O)c2sc3nc(C)nc(N4CCN(c5ccccn5)CC4)c3c2C)CC1	i	i	i	-7*	i
CCOC(=O)c1nnn(-c2nc(OC)nc(N3CCCC3)n2)c1-c1ccccc1	i	i	i	i	i
COc1cc(NC(=O)CN2CCN(Cc3ccc4c(c3)OCO4)CC2)cc(OC)c1	i	i	i	i	i
O=C(/C=C/c1ccc(Cl)cc1Cl)N(Cc1ccccc1)C1CCS(=O)(=O)C1 (stereo not given)	i	i	i	i	i
Nc1ncc([N+](=O)[O-])c(N2CCCCCC2)n1	i	i	i	i	i
COc1ccc(/C(C)=N/NC2=NCCN2)cc1Cl	i	i	i	i	i
CC(=O)Nc1ccc(CN2CCCC(C(=O)c3cccc(C(F)(F)F)c3)C2)cc1 (stereo not given)	i	88*	i	i	i
CCOc1cc(CN2CCCC(C(=O)c3cccc(C(F)(F)F)c3)C2)ccc1O (stereo not given)	i	i	i	-7*	i
Cc1cc(-c2cn3ccccc3n2)c(C)n1-c1ccccc1	i	i	i	-7*	i
CC1CCN(CCCOc2ccc(OCc3ccccc3)cc2)CC1	i	i	i	-6*	i
CC(=O)C12CCCCC1CC1[C@@H]3CC(C)C4=CC(=O)CC[C@]4(C)C3CC[C@@]12C (stereo not given in full)	i	i	i	i	12*
CN(Cc1ccccc1)C(=O)C1CCCN(Cc2cccc(Cl)c2)C1 (stereo not given)	i	i	i	-8*	i
SMILES	TRPC6 activator	TRPC4 agonist	TRPC6 inh	TRPC4 inh	TRPC4 PAM
Cc1cc(=O)n(Cc2ccccc2)c2ccccc12	i	i	i	i	i
CCN1C(=O)C(=O)N(CC(=O)c2[nH]c(C)c(C(C)=O)c2C)C1=O	i	i	i	i	i
COc1ccc(S(=O)(=O)N2CCCCCC2)cc1C(=O)N(C)Cc1ccc(Cl)cc1Cl	i	i	i	i	26*
CC(C)Cc1ccc(C(C)C(=O)Nc2ccc(O)cc2)cc1 (stereo not given)	i	52*	i	i	i
Cc1oc2c(c1C(=O)O)C(=O)c1ccccc1C2=O	i	i	i	i	i
CC(C)(C)c1ccc(OCC(=O)NNC(=O)CCc2ccccc2)cc1	i	i	i	i	i
CN(C)C(CNc1ccc(C(F)(F)F)cn1)c1ccccc1 (stereo not given)	i	97*	i	i	i
CN(C)CCCN(C(=O)c1ccc(S(=O)(=O)N2CCOCC2)cc1)c1nc2ccc(F)cc2s1	i	57*	i	i	i
COc1ccc(CN(C)C(=O)c2ccc(NC(=O)CC3SC(N4CCCC4)=NC3=O)cc2)c(OC)c1 (stereo not given)	i	i	i	-6*	41*
Cc1ccc(N(C(=O)c2snc(C(N)=O)c2N)C(C(=O)NCC2CCCO2)c2ccc(C)o2)c(C)c1 (stereo not given)	i	i	i	-7*	i
O=c1c2ccc(Cl)cc2nc(-c2ccc([N+](=O)[O-])cc2)n1O	i	63*	i	i	i
COc1ccc(C(CNC(=O)c2ccc(S(=O)(=O)N(C)C)cc2)N(C)C)cc1 (stereo not given)	i	242*	i	i	i
CCCCN(CC)CCNC(=O)c1ccc2c(Cl)c3c(nc2c1)CCC3	i	132*	i	i	12*
CC(C)N1CCN(c2ccc(S(=O)(=O)N3CCOCC3)cn2)CC1	i	i	i	i	i
COc1cccc(-c2nn(-c3ccccc3)cc2CN(C)C(C)c2ccncn2)c1 (stereo not given)	i	51*	i	-6*	i
Cc1[nH]c2ccccc2c1C(c1ccncc1)N1CCN(c2ccccn2)CC1 (stereo not given)	i	49*	i	i	i
Clc1nc2nc3n(c2nc1Cl)CCC3	i	i	i	i	i
Cc1ccc(NC(=O)CNCC(c2ccccc2)N(C)C)cc1F (stereo not given)	i	147*	i	i	i
CCOc1cc(/C=C/c2cc(C(F)(F)F)[nH]c(=O)n2)ccc1O	i	i	i	i	i
N#C/C(=C\c1c(N2CCN(c3ccccc3)CC2)nc2ccccn2c1=O)S(=O)(=O)c1ccccc1	i	i	i	i	i
CCc1ccc(CNC(=O)c2ccc(NC(=O)C3=CSCCO3)cc2)cc1	i	i	i	i	i
Fc1ccccc1COc1ccc(Br)cc1CNCc1cccnc1	i	i	i	i	i
CCCCNC(=O)CCC(=O)Nc1ccc2nc(N3CCCCC3)cc(C)c2c1	i	i	i	i	i
CCOc1cc(Br)ccc1S(=O)(=O)N1CC(C)OC(C)C1 (stereo not given)	i	43*	i	i	i
Nc1cc(N)nc(SCC(=O)N2CCN(S(=O)(=O)c3ccccc3)CC2)n1	i	i	i	i	i
CC(C)Cn1c(-c2ccc(Br)cc2)c[nH]c1=S	i	i	i	i	i
Cn1c(=O)cc(OCCCC(=O)NCCCN2CCN(Cc3ccccc3)CC2)c2ccccc21	i	i	i	i	25*
